ChEMBL document CHEMBL1150062, “Phospholipase A2 inhibitors from marine organisms” (J Nat Prod, 1992)
Activity calls are given as the source filed them. No cut-off for these calls is given here.

target: T1, Phospholipase A2 (Apis mellifera) (UniProt B7UUK1); assay: (§1) Inhibition of bee venom PLA2; details: not given
T1 sequence (whole entry): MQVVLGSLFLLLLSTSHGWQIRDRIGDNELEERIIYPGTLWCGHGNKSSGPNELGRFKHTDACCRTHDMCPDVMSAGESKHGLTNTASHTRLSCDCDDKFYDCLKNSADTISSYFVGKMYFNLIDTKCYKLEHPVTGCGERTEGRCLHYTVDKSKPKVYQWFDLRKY

With `C=C1CCC[C@H]2[C@](C)(CC3=C(O)C(=O)C=C(OC)C3=O)[C@@H](C)CC[C@]12C` as the molecule, how does the Activity read?
The Activity was “inactive”.

target: T2, Phospholipase A2 (Apis mellifera, UniProt B7UUK1); assay: as §1; details: not given
T2 sequence (B7UUK1 whole entry): T1 sequence (whole entry)

Which IC50 does the source give for `CC1=C(CC/C(C)=C/CC/C(C=O)=C\C=C\C2=CC(=O)O[C@H]2O)C(C)(C)CCC1` here?
The IC50 was 280 nM.

How did the IC50 turn out when `CC(=O)O[C@H]1C[C@@H]2[C@@]3(C)CCCC(C)(C)[C@@H]3CC[C@@]2(C)[C@@H]2CC=C(C=O)[C@H](C=O)[C@@]12C` [SCALARADIAL] was run?
The IC50 was 70 nM.

For `CC1(C)CCC[C@]2(C)[C@H]3C[C@@H](O)[C@]4(C)[C@@H](C=O)C(C=O)=CC[C@H]4[C@]3(C)CC[C@@H]12`, which IC50 is on record?
The IC50 was 200 nM.

Which IC50 does the source give for `CC1=C(CC/C(C)=C/CC/C(C)=C/CCC2=CC(=O)OC2O)C(C)(C)CCC1` (stereo unspecified) [LUFFARIELLOLIDE] here?
Its IC50 is 230 nM.

Which IC50 does the source give for `CC1=C(CC/C(C)=C/CCC2=CC[C@H](C3=CC(=O)O[C@H]3O)O[C@H]2O)C(C)(C)CCC1` [MANOALIDE] here?
The IC50 was 40 nM.

target: T3, Phospholipase A2, membrane associated (Homo sapiens) (UniProt P14555); assay: Inhibition of human synovial fluid-PLA2; details: concentration not given here
T3 sequence (whole entry): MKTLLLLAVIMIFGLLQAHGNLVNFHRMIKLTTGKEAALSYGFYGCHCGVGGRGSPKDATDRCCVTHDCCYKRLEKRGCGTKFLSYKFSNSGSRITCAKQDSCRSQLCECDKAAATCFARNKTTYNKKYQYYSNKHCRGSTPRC

Which inhibition does the source give for `CC1=C(CC/C(C)=C/CC/C(C)=C/CCC2=CC(=O)OC2O)C(C)(C)CCC1` (stereo unspecified) [LUFFARIELLOLIDE] here?
Its inhibition is 98%.

target: T1, Phospholipase A2 (Apis mellifera); assay: Inhibition of bee venom PLA2 at 4 uM; details: not given

Which inhibition does the source give for `CC1(C)CCC[C@]2(C)[C@H]3C[C@@H](O)[C@]4(C)[C@H](C=O)C(C=O)=CC[C@H]4[C@]3(C)CC[C@@H]12` here?
The inhibition was less than 70%.

target: T1, Phospholipase A2 (Apis mellifera); assay: Inhibition of bee venom PLA2 assessed as inactivation of enzyme at 2 ug/ml; design: scale not given: the % may be the effect or the level left; details: not given

With `CC1=C[C@H]2Cc3occc3C(C)(C)[C@H]2CC1` as the molecule, how does the Activity read?
Its Activity is “inactive”.

Which Activity does the source give for `C=C([C@@H]1[C@@H](OC(C)=O)O[C@@H]2OC(=O)C[C@@H]21)[C@H]1CC[C@H]2C(C)(C)CCC[C@]12C` here?
Its Activity is 66%.

How did the Activity turn out when `C=C1CCCC(C)(C)[C@@H]2CC[C@@](C)([C@H]3[C@H]4CC(=O)O[C@H]4O[C@H]3O)[C@H]12` was run?
Its Activity is 48%.

For `CC1=CC(CC2=CC(=O)OC2O)C(C(C)C)CC1` (stereo unspecified), which Activity is on record?
The Activity was 60%.

`CC1=CC2C[C@]3(O)OC(=O)C=C3C(C)(C)C2CC1` (stereo partly specified) was tested. Which Activity did it give?
The Activity was 60%.

How did the Activity turn out when `CCCC(=O)O[C@@H]1C[C@H]2C(C)(C)CCC[C@]2(C)C2CC[C@H]3C(=O)O[C@H]4O[C@@H](O)[C@]21[C@H]43` (stereo partly specified) was run?
Its Activity is 65%.

Which Activity does the source give for `CCCC(=O)O[C@H]1[C@@H](O)[C@@]23C(CC[C@H]4C(=O)O[C@@H](O[C@H]2O)[C@H]43)[C@@]2(C)CCCC(C)(C)[C@@H]12` (stereo partly specified) here?
The Activity was 44%.

How did the Activity turn out when `CC1=CC2C[C@]34OC(=O)C[C@]3(O4)C(C)(C)C2CC1` (stereo partly specified) was run?
The Activity was “inactive”.

Which Activity does the source give for `CC(=O)O[C@@H]1O[C@H]2OC(=O)[C@H](C)C3=C([C@@]4(C)CCCC(C)(C)C4)C[C@@H](OC(C)=O)[C@@H]1[C@H]32` here?
Its Activity is 60%.

With `CCCC(=O)O[C@H]1[C@@H](OC(C)=O)[C@@]23C(CC[C@H]4C(=O)O[C@@H](O[C@H]2O)[C@H]43)[C@@]2(C)CCCC(C)(C)[C@H]12` (stereo partly specified) as the molecule, how does the Activity read?
Its Activity is 50%.

Which Activity does the source give for `CC1=C[C@H]2Cc3ccoc3C(C)(C)[C@H]2CC1` here?
The Activity was “inactive”.

target: T1, Phospholipase A2 (Apis mellifera); assay: Inhibition of bee venom PLA2 assessed as inactivation of enzyme at 1.6 ug/ml; design: scale not given: the % may be the effect or the level left; details: not given
Procedure, shortened: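 ³H-dipalmitoyl phosphatidylcholine (1.36 mM, Triton X-100 mixed micelles) in 10 mM HEPES, 1 mM CaCl2, pH 7.4. Bee venom PLA2 (100 units/ml) preincubated 1 h at 41° with compound from 10 mg/ml stock, then added to substrate for 15 sec at 41°. Acid-quenched, released palmitic acid extracted and scintillation counted, corrected for background and extraction efficiency. % inactivation vs vehicle, triplicate mean.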

For `Oc1cc(Cc2c(O)c(Br)c(O)c(Cc3cc(O)c(O)c(Br)c3Br)c2O)c(Br)c(Br)c1O`, which Activity is on record?
The Activity was 96%.

Which Activity does the source give for `Oc1cc(Cc2c(O)cc(O)c(Br)c2O)c(Br)c(Br)c1O` here?
The Activity was 96%.
